In brackets after ≈: the same amount, converted by molar mass.
Experiments:
Format in all cases: functional
[1] = test system: Aspergillus fumigatus; assay: Antifungal activity against Aspergillus fumigatus assessed as growth inhibition after 48 to 72 hrs by broth microdilution method
[2] = test system: Klebsiella pneumoniae; assay: Antibacterial activity against Klebsiella pneumoniae assessed as growth inhibition after 18 hrs by broth microdilution method
[3] = test system: Candida albicans; assay: Antifungal activity against Candida albicans assessed as growth inhibition after 48 to 72 hrs by broth microdilution method
[4] = test system: Penicillium chrysogenum; assay: Antifungal activity against Penicillium chrysogenum assessed as growth inhibition after 48 to 72 hrs by broth microdilution method
[5] = Cytotoxicity against mouse Daltons ascitic lymphoma cells assessed as dead cells at 100 ug/ml after 3 hrs by trypan blue exclusion assay relative to control
Procedure, shortened: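 DAL cells (0.2 mL, 10⁶ cells/mL) mixed with ice-cold PBS pH 7.4 and compound (100 µg/mL), held at 37 °C under 5% CO₂ for 3 h. Aliquot then stained with 0.4% trypan blue in normal saline for 5–15 min at room temperature. Live and dead cells counted in a Neubauer chamber; % dead = dead/(dead+live) × 100.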

[6] = test system: Aspergillus niger; assay: Antifungal activity against Aspergillus niger assessed as growth inhibition after 48 to 72 hrs by broth microdilution method
[7] = test system: Fusarium oxysporum; assay: Antifungal activity against Fusarium oxysporum assessed as growth inhibition after 48 to 72 hrs by broth microdilution method
[8] = test system: Staphylococcus aureus; assay: Antibacterial activity against Staphylococcus aureus assessed as growth inhibition after 18 hrs by broth microdilution method
[9] = test system: Aspergillus flavus; assay: Antifungal activity against Aspergillus flavus assessed as growth inhibition after 48 to 72 hrs by broth microdilution method
[10] = test system: Enterococcus faecalis; assay: Antibacterial activity against Enterococcus faecalis assessed as growth inhibition after 18 hrs by broth microdilution method
[11] = test system: Escherichia coli; assay: Antibacterial activity against Escherichia coli assessed as growth inhibition after 18 hrs by broth microdilution method
[12] = test system: Pseudomonas aeruginosa; assay: Antibacterial activity against Pseudomonas aeruginosa assessed as growth inhibition after 18 hrs by broth microdilution method
[13] = test system: Streptococcus mutans; assay: Antibacterial activity against Streptococcus mutans assessed as growth inhibition after 18 hrs by broth microdilution method

Oc1cc(-c2ccccc2)nc2nc3ccccc3n12
MIC [1]: 0.8 µg/mL (≈ 3.06 µM)
MIC [2]: 100 µg/mL (≈ 383 µM)
MIC [3]: 1.6 µg/mL (≈ 6.12 µM)
MIC [4]: 0.2 µg/mL (≈ 0.765 µM)
mortality at 100 µg/mL [5]: 58%
MIC [6]: 6.25 µg/mL (≈ 23.9 µM)
MIC [7]: 0.2 µg/mL (≈ 0.765 µM)
MIC [8]: 100 µg/mL (≈ 383 µM)
MIC [9]: 0.8 µg/mL (≈ 3.06 µM)
MIC [10]: 0.2 µg/mL (≈ 0.765 µM)
MIC [11]: 100 µg/mL (≈ 383 µM)
MIC [12]: 100 µg/mL (≈ 383 µM)
MIC [13]: 100 µg/mL (≈ 383 µM)

CC(C)c1cc(O)n2c(n1)nc1ccccc12
MIC [1]: 1.6 µg/mL (≈ 7.04 µM)
MIC [2]: 100 µg/mL (≈ 440 µM)
MIC [3]: 3.12 µg/mL (≈ 13.7 µM)
MIC [4]: 0.2 µg/mL (≈ 0.88 µM)
mortality at 100 µg/mL [5]: 57%
MIC [6]: 25 µg/mL (≈ 110 µM)
MIC [7]: 0.4 µg/mL (≈ 1.76 µM)
MIC [8]: 100 µg/mL (≈ 440 µM)
MIC [9]: 1.6 µg/mL (≈ 7.04 µM)
MIC [10]: 0.2 µg/mL (≈ 0.88 µM)
MIC [11]: 12.5 µg/mL (≈ 55 µM)
MIC [12]: 12.5 µg/mL (≈ 55 µM)
MIC [13]: 25 µg/mL (≈ 110 µM)

CC(C)c1cc(=O)n2c3ccccc3n(Cc3cc(=O)oc4ccc(Br)cc34)c2n1
MIC [1]: 0.8 µg/mL (≈ 1.72 µM)
MIC [2]: > 100 µg/mL
MIC [3]: 50 µg/mL (≈ 108 µM)
MIC [4]: 0.2 µg/mL (≈ 0.431 µM)
mortality at 100 µg/mL [5]: 47%
MIC [6]: 25 µg/mL (≈ 53.8 µM)
MIC [7]: 0.2 µg/mL (≈ 0.431 µM)
MIC [8]: > 100 µg/mL
MIC [9]: 0.8 µg/mL (≈ 1.72 µM)
MIC [10]: 0.8 µg/mL (≈ 1.72 µM)
MIC [11]: 100 µg/mL (≈ 215 µM)
MIC [12]: > 100 µg/mL
MIC [13]: > 100 µg/mL

CC(C)c1cc(=O)n2c3ccccc3n(Cc3cc(=O)oc4ccc(Cl)cc34)c2n1
MIC [1]: 0.8 µg/mL (≈ 1.91 µM)
MIC [2]: 100 µg/mL (≈ 238 µM)
MIC [3]: 50 µg/mL (≈ 119 µM)
MIC [4]: 0.4 µg/mL (≈ 0.953 µM)
mortality at 100 µg/mL [5]: 88%
MIC [6]: 12.5 µg/mL (≈ 29.8 µM)
MIC [7]: 0.2 µg/mL (≈ 0.476 µM)
MIC [8]: 100 µg/mL (≈ 238 µM)
MIC [9]: 1.6 µg/mL (≈ 3.81 µM)
MIC [10]: 0.4 µg/mL (≈ 0.953 µM)
MIC [11]: 100 µg/mL (≈ 238 µM)
MIC [12]: 100 µg/mL (≈ 238 µM)
MIC [13]: 12.5 µg/mL (≈ 29.8 µM)

COc1ccc2oc(=O)cc(Cn3c4ccccc4n4c(=O)cc(C(C)C)nc34)c2c1
MIC [1]: 0.8 µg/mL (≈ 1.93 µM)
MIC [2]: 100 µg/mL (≈ 241 µM)
MIC [3]: 25 µg/mL (≈ 60.2 µM)
MIC [4]: 0.8 µg/mL (≈ 1.93 µM)
mortality at 100 µg/mL [5]: 62%
MIC [6]: 50 µg/mL (≈ 120 µM)
MIC [7]: 0.2 µg/mL (≈ 0.481 µM)
MIC [8]: 100 µg/mL (≈ 241 µM)
MIC [9]: 0.8 µg/mL (≈ 1.93 µM)
MIC [10]: 0.4 µg/mL (≈ 0.963 µM)
MIC [11]: 100 µg/mL (≈ 241 µM)
MIC [12]: > 100 µg/mL
MIC [13]: 3.16 µg/mL (≈ 7.61 µM)

CC(C)c1cc(=O)n2c3ccccc3n(Cc3cc(=O)oc4ccc(F)cc34)c2n1
MIC [1]: 0.8 µg/mL (≈ 1.98 µM)
MIC [2]: 100 µg/mL (≈ 248 µM)
MIC [3]: 25 µg/mL (≈ 62 µM)
MIC [4]: 0.4 µg/mL (≈ 0.992 µM)
mortality at 100 µg/mL [5]: 81%
MIC [6]: 1.6 µg/mL (≈ 3.97 µM)
MIC [7]: 0.2 µg/mL (≈ 0.496 µM)
MIC [8]: 100 µg/mL (≈ 248 µM)
MIC [9]: 1.6 µg/mL (≈ 3.97 µM)
MIC [10]: 0.4 µg/mL (≈ 0.992 µM)
MIC [11]: 100 µg/mL (≈ 248 µM)
MIC [12]: 100 µg/mL (≈ 248 µM)
MIC [13]: 0.8 µg/mL (≈ 1.98 µM)

Cc1cc(C)c2oc(=O)cc(Cn3c4ccccc4n4c(=O)cc(C(F)(F)F)nc34)c2c1
MIC [1]: 1.6 µg/mL (≈ 3.64 µM)
MIC [2]: 100 µg/mL (≈ 228 µM)
MIC [3]: 50 µg/mL (≈ 114 µM)
MIC [4]: 0.2 µg/mL (≈ 0.455 µM)
mortality at 100 µg/mL [5]: 78%
MIC [6]: 3.12 µg/mL (≈ 7.1 µM)
MIC [7]: 0.2 µg/mL (≈ 0.455 µM)
MIC [8]: 100 µg/mL (≈ 228 µM)
MIC [9]: 3.12 µg/mL (≈ 7.1 µM)
MIC [10]: 0.4 µg/mL (≈ 0.91 µM)
MIC [11]: 100 µg/mL (≈ 228 µM)
MIC [12]: 100 µg/mL (≈ 228 µM)
MIC [13]: 0.2 µg/mL (≈ 0.455 µM)

Cc1ccc2oc(=O)cc(Cn3c4ccccc4n4c(=O)cc(C(F)(F)F)nc34)c2c1
MIC [1]: 25 µg/mL (≈ 58.8 µM)
MIC [2]: 100 µg/mL (≈ 235 µM)
MIC [3]: 50 µg/mL (≈ 118 µM)
MIC [4]: 0.2 µg/mL (≈ 0.47 µM)
mortality at 100 µg/mL [5]: 69%
MIC [6]: 12.5 µg/mL (≈ 29.4 µM)
MIC [7]: 0.2 µg/mL (≈ 0.47 µM)
MIC [8]: 100 µg/mL (≈ 235 µM)
MIC [9]: 12.5 µg/mL (≈ 29.4 µM)
MIC [10]: 0.4 µg/mL (≈ 0.94 µM)
MIC [11]: 100 µg/mL (≈ 235 µM)
MIC [12]: > 100 µg/mL
MIC [13]: 12.5 µg/mL (≈ 29.4 µM)

O=c1cc(Cn2c3ccccc3n3c(=O)cc(C(F)(F)F)nc23)c2cc(F)ccc2o1
MIC [1]: 1.6 µg/mL (≈ 3.73 µM)
MIC [2]: 100 µg/mL (≈ 233 µM)
MIC [3]: 50 µg/mL (≈ 116 µM)
MIC [4]: 0.2 µg/mL (≈ 0.466 µM)
mortality at 100 µg/mL [5]: 79%
MIC [6]: 25 µg/mL (≈ 58.2 µM)
MIC [7]: 0.2 µg/mL (≈ 0.466 µM)
MIC [8]: 100 µg/mL (≈ 233 µM)
MIC [9]: 1.6 µg/mL (≈ 3.73 µM)
MIC [10]: 0.8 µg/mL (≈ 1.86 µM)
MIC [11]: 100 µg/mL (≈ 233 µM)
MIC [12]: 100 µg/mL (≈ 233 µM)
MIC [13]: 12.5 µg/mL (≈ 29.1 µM)
